Assay results reported in ChEMBL document CHEMBL3779767, “Identification of potent and selective MTH1 inhibitors” (Bioorg Med Chem Lett, 2016).
Calls of active or inactive are those of the source. The rule behind the calls is not given here.

Tests used:
[1] = test system: Tyrosine-protein kinase ABL1 (Homo sapiens), P00519 [T315I]; assay: Inhibition of partial length human ABL1 T315I mutant phosphorylation expressed in mammalian system at 1 uM
In short: (§1)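 Single-point screen within a 97-kinase profiling panel, with the test compound at 1 µM.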

[2] = molecular target: RAC-alpha serine/threonine-protein kinase (Homo sapiens) (UniProt P31749); assay: Inhibition of partial length human AKT1 expressed in bacterial system at 1 uM; in short: as §1
Chain of RAC-alpha serine/threonine-protein kinase (Homo sapiens) (P31749 whole entry): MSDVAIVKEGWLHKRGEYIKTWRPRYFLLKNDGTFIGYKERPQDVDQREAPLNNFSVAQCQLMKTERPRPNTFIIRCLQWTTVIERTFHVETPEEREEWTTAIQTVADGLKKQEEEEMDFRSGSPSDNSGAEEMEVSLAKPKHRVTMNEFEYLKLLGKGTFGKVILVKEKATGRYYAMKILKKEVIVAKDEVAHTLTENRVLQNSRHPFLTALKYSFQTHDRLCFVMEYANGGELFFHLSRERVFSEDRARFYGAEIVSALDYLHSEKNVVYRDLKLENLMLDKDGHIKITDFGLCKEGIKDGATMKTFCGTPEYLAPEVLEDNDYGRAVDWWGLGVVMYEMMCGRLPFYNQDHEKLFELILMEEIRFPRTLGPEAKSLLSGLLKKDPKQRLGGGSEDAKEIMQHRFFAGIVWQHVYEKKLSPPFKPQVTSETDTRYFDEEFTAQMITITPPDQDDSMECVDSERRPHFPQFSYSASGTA

[3] = molecular target: RAC-beta serine/threonine-protein kinase (Homo sapiens) (UniProt P31751); assay: Inhibition of partial length human AKT2 expressed in bacterial system at 1 uM; in short: as §1
[4] = molecular target: Aurora kinase A (Homo sapiens) (UniProt O14965); assay: Inhibition of partial length human Aurora A expressed in mammalian system at 1 uM; in short: as §1
Chain of Aurora kinase A (Homo sapiens) (O14965 whole entry): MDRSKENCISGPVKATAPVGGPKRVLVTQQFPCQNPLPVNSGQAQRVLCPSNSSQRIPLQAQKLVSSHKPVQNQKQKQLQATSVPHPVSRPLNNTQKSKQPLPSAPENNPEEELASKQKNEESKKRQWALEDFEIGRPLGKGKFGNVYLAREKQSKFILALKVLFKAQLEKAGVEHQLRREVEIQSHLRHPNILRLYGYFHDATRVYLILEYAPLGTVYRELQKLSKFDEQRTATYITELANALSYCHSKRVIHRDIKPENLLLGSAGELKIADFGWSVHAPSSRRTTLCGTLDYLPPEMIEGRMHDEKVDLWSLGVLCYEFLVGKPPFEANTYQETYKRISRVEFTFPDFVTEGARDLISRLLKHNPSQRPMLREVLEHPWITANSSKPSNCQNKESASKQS

[5] = molecular target: Tyrosine-protein kinase receptor UFO (Homo sapiens) (UniProt P30530); assay: Inhibition of partial length human AXL expressed in bacterial system at 1 uM; in short: as §1
[6] = molecular target: Tyrosine-protein kinase BTK (Homo sapiens) (UniProt Q06187); assay: Inhibition of partial length human BTK expressed in mammalian system at 1 uM; in short: as §1
[7] = molecular target: Cyclin-dependent kinase 3 (Homo sapiens) (UniProt Q00526); assay: Inhibition of partial length human CDK3 expressed in bacterial system at 1 uM; in short: as §1
[8] = molecular target: Dual specificity tyrosine-phosphorylation-regulated kinase 1B (Homo sapiens) (UniProt Q9Y463); assay: Inhibition of partial length human DYRK1B expressed in bacterial system at 1 uM; in short: as §1
[9] = molecular target: Ephrin type-A receptor 2 (Homo sapiens) (UniProt P29317); assay: Inhibition of partial length human EPHA2 expressed in bacterial system at 1 uM; in short: as §1
[10] = molecular target: Fibroblast growth factor receptor 3 (Homo sapiens) (UniProt P22607); assay: Inhibition of partial length human FGFR3 expressed in bacterial system at 1 uM; in short: as §1
[11] = molecular target: Receptor-type tyrosine-protein kinase FLT3 (Homo sapiens) (UniProt P36888); assay: Inhibition of partial length human FLT3 expressed in bacterial system at 1 uM; in short: as §1
[12] = molecular target: Tyrosine-protein kinase JAK3 (Homo sapiens) (UniProt P52333); assay: Inhibition of partial length human JAK3 JH1 catalytic domain expressed in mammalian system at 1 uM; in short: as §1
[13] = molecular target: Mitogen-activated protein kinase 9 (Homo sapiens) (UniProt P45984); assay: Inhibition of partial length human JNK2 expressed in mammalian system at 1 uM; in short: as §1
Chain of Mitogen-activated protein kinase 9 (Homo sapiens) (P45984 whole entry, looked up): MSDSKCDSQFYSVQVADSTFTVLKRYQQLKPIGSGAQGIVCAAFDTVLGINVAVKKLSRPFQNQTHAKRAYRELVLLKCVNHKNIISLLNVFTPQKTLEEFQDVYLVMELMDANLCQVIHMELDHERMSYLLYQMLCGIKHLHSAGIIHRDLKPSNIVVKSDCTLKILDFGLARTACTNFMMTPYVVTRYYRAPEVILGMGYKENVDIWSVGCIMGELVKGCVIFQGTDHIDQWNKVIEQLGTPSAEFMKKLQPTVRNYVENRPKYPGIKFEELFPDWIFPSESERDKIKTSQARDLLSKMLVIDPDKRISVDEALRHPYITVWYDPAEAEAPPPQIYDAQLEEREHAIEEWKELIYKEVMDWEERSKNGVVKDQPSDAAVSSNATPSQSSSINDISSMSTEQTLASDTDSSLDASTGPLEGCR

[14] = molecular target: Mitogen-activated protein kinase 10 (Homo sapiens) (UniProt P53779); assay: Inhibition of partial length human JNK3 expressed in mammalian system at 1 uM; in short: as §1
[15] = molecular target: Mast/stem cell growth factor receptor Kit (Homo sapiens) (UniProt P10721); assay: Inhibition of partial length human KIT expressed in bacterial system at 1 uM
Chain of Mast/stem cell growth factor receptor Kit (Homo sapiens) (P10721 whole entry): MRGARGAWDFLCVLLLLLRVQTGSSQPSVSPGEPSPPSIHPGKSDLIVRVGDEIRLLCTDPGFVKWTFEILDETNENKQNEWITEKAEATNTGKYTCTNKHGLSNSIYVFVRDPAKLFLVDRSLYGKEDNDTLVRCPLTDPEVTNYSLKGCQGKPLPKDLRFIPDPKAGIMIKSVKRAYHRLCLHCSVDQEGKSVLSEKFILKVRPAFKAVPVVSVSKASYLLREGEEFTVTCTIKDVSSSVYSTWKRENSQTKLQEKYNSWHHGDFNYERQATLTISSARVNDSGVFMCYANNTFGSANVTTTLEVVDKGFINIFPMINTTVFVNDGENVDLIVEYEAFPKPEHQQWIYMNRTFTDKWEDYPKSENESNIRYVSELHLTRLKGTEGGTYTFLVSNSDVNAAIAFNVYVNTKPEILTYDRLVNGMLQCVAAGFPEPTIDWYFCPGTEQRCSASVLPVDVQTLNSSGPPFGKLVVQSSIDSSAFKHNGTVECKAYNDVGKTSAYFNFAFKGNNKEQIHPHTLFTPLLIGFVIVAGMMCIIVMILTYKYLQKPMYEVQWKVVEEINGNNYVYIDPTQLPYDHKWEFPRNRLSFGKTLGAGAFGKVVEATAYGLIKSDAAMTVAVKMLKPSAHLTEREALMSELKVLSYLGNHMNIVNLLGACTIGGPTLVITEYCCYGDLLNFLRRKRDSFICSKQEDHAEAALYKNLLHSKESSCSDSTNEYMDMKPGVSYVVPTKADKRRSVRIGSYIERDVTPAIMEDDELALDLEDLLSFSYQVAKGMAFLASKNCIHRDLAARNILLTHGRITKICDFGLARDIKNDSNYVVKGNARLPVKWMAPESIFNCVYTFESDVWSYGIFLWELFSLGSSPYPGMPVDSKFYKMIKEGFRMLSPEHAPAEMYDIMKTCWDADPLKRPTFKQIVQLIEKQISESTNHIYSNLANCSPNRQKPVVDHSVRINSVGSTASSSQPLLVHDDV
In short: (§2)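 Single-concentration screen at 1 µM test concentration, run as part of a commercial binding/activity profiling panel covering 97 kinases.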

[16] = test system: Mast/stem cell growth factor receptor Kit (Homo sapiens), P10721 [D816V]; assay: Inhibition of partial length human KIT D816V mutant expressed in bacterial system at 1 uM; in short: as §2
Chain of Mast/stem cell growth factor receptor Kit (Homo sapiens), P10721 [D816V] (P10721 whole entry D816V): as the sequence (P10721 whole entry) above, with D816V counted along it

[17] = test system: Mast/stem cell growth factor receptor Kit (Homo sapiens), P10721 [V559D,T670I]; assay: Inhibition of partial length human KIT V559D/T670I double mutant expressed in bacterial system at 1 uM; in short: as §2
Chain of Mast/stem cell growth factor receptor Kit (Homo sapiens), P10721 [V559D,T670I] (P10721 whole entry V559D/T670I): as the sequence (P10721 whole entry) above, with V559D, T670I counted along it

[18] = molecular target: Mitogen-activated protein kinase kinase kinase 4 (Homo sapiens) (UniProt Q9Y6R4); assay: Inhibition of partial length human MAP3K4 expressed in bacterial system at 1 uM; in short: as §1
[19] = molecular target: MAP kinase-activated protein kinase 2 (Homo sapiens) (UniProt P49137); assay: Inhibition of partial length human MAPKAPK2 expressed in bacterial system at 1 uM; in short: as §1
[20] = molecular target: MAP kinase-interacting serine/threonine-protein kinase 2 (Homo sapiens) (UniProt Q9HBH9); assay: Inhibition of partial length human MKNK2 expressed in mammalian system at 1 uM
In short: (§3)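 Single-concentration screen across a panel of 97 kinases, with the test compound at 1 uM.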

[21] = molecular target: Serine/threonine-protein kinase PAK 4 (Homo sapiens) (UniProt O96013); assay: Inhibition of partial length human PAK4 expressed in bacterial system at 1 uM; in short: as §3
[22] = molecular target: Platelet-derived growth factor receptor beta (Homo sapiens) (UniProt P09619); assay: Inhibition of partial length human PDGFRbeta expressed in bacterial system at 1 uM; in short: as §3
[23] = molecular target: 3-phosphoinositide-dependent protein kinase 1 (Homo sapiens) (UniProt O15530); assay: Inhibition of partial length human PDPK1 expressed in bacterial system at 1 uM; in short: as §3
Chain of 3-phosphoinositide-dependent protein kinase 1 (Homo sapiens) (O15530 whole entry): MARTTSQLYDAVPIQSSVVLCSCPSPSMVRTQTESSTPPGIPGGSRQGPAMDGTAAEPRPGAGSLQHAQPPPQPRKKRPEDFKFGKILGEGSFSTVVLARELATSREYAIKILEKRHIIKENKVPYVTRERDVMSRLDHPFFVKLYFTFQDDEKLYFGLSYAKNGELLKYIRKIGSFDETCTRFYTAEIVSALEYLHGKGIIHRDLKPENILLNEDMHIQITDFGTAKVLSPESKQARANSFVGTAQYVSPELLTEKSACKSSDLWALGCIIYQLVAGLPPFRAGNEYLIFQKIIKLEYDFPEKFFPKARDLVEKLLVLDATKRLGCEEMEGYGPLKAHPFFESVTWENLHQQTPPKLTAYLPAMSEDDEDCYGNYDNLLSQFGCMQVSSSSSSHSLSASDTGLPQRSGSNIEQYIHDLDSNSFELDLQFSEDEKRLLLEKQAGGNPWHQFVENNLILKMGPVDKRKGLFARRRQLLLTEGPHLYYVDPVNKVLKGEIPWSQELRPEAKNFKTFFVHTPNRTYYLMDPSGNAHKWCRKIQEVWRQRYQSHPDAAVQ

[24] = molecular target: RAF proto-oncogene serine/threonine-protein kinase (Homo sapiens) (UniProt P04049); assay: Inhibition of partial length human RAF1 expressed in bacterial system at 1 uM; in short: as §3
Chain of RAF proto-oncogene serine/threonine-protein kinase (Homo sapiens) (P04049 whole entry): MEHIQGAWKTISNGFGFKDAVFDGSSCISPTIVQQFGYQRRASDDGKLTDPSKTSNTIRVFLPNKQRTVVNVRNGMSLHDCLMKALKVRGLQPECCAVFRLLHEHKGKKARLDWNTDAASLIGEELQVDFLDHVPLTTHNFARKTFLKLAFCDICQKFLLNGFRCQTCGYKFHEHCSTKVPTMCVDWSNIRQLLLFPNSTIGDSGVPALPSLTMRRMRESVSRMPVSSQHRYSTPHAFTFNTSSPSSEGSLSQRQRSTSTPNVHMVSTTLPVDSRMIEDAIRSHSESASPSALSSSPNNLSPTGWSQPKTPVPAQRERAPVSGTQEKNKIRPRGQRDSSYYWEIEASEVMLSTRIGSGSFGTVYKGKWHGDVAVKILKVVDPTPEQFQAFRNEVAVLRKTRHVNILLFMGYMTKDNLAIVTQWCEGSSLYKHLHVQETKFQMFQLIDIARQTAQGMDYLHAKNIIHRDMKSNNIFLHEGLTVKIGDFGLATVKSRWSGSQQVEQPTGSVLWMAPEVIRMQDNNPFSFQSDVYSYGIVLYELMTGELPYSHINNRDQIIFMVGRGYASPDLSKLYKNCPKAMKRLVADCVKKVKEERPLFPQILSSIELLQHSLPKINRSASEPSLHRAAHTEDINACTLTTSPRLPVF

[25] = molecular target: Proto-oncogene tyrosine-protein kinase receptor Ret (Homo sapiens) (UniProt P07949); assay: Inhibition of partial length human RET expressed in bacterial system at 1 uM; in short: as §3
[26] = molecular target: Angiopoietin-1 receptor (Homo sapiens) (UniProt Q02763); assay: Inhibition of partial length human TIE2 expressed in bacterial system at 1 uM; in short: as §3
[27] = molecular target: Serine/threonine-protein kinase ULK2 (Homo sapiens) (UniProt Q8IYT8); assay: Inhibition of partial length human ULK2 expressed in mammalian system at 1 uM; in short: as §3
[28] = molecular target: Vascular endothelial growth factor receptor 2 (Homo sapiens) (UniProt P35968); assay: Inhibition of partial length human VEGFR2 expressed in mammalian system at 1 uM; in short: as §3
Chain of Vascular endothelial growth factor receptor 2 (Homo sapiens) (P35968 whole entry): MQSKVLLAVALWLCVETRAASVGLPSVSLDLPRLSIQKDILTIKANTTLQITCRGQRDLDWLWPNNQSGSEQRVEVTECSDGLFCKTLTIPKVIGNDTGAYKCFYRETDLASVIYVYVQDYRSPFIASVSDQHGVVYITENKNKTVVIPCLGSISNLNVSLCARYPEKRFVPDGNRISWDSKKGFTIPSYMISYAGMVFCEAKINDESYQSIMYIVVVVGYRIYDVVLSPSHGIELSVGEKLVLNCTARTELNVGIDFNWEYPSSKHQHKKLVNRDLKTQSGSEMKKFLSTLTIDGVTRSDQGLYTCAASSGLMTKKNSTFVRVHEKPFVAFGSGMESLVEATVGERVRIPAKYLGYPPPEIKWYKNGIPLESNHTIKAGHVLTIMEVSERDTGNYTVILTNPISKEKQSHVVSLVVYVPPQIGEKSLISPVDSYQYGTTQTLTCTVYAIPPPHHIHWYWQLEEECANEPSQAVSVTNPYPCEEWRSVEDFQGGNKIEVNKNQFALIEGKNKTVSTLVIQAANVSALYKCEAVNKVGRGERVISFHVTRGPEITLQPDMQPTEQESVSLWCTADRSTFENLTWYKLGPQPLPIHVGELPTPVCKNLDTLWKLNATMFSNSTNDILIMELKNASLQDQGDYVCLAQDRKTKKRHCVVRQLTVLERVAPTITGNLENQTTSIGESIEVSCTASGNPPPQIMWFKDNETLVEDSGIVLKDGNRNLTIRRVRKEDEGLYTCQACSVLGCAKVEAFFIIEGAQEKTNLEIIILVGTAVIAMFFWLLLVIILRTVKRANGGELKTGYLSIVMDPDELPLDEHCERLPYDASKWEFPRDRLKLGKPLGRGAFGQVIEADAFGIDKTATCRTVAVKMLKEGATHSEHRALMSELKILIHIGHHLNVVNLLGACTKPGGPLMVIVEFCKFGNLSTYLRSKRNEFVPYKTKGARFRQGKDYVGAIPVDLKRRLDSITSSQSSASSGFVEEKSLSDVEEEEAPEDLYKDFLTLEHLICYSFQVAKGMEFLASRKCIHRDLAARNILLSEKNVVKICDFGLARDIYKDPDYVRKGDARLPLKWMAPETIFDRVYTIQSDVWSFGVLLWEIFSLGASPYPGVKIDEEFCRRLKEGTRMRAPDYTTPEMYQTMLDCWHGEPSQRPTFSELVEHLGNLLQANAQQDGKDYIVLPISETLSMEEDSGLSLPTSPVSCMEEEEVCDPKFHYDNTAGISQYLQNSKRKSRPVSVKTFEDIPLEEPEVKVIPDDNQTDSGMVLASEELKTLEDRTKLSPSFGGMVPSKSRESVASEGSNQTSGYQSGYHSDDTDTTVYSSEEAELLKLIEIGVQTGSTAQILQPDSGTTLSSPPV

[29] = Intrinsic clearance in mouse liver microsomes; assay type: ADME
[30] = Half life in mouse liver microsomes; assay type: ADME
In short: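 Incubated with human or mouse liver microsomes; the read-out was intrinsic clearance alongside half-life, given in hours.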

[31] = Fraction unbound in human plasma; assay type: ADME, cell-free
[32] = Cytotoxicity against human WI38 cells assessed as change in phenotypic response measured after prolonged treatment; assay type: cell-based; conditions: wi-38
MDA-MB-231 [33] = assay: Antiproliferative activity against human MDA-MB-231 cells assessed as change in phenotypic response measured after prolonged treatment; assay type: functional, cell-based
HMEC [34] = assay: Cytotoxicity against human HMEC cells assessed as change in phenotypic response up to 50 uM; assay type: cell-based
A549 = assay: Antiproliferative activity against human A549 cells assessed as change in phenotypic response up to 50 uM; assay type: functional, cell-based
[35] = Cytotoxicity against human 293T cells assessed as change in phenotypic response up to 50 uM; assay type: cell-based; conditions: hek-293t
MDA-MB-231 [36] = assay: Antiproliferative activity against human MDA-MB-231 cells assessed as change in phenotypic response up to 50 uM; assay type: functional, cell-based
HCT-116 = assay: Antiproliferative activity against human HCT116 cells assessed as change in phenotypic response up to 50 uM; assay type: functional, cell-based
HMEC [37] = assay: Cytotoxicity against human HMEC cells assessed as change in phenotypic response measured after prolonged treatment; assay type: cell-based
UOK 262 [38] = assay: Antiproliferative activity against human UOK 262 cells assessed as change in phenotypic response up to 50 uM; assay type: functional, cell-based
UOK 262 [39] = assay: Antiproliferative activity against human UOK 262 cells assessed as change in phenotypic response measured after prolonged treatment; assay type: functional, cell-based
NCI-H358 = assay: Antiproliferative activity against human NCI-H358 cells assessed as change in phenotypic response up to 50 uM; assay type: functional, cell-based

SMILES: Cc1cnc(N)nc1OCC(C)(C)CO
- inhibition [1]: inactive
- inhibition [2]: inactive
- inhibition [3]: inactive
- inhibition [4]: inactive
- inhibition [5]: inactive
- inhibition [6]: inactive
- inhibition [7]: inactive
- inhibition [8]: inactive
- inhibition [9]: inactive
- inhibition [10]: inactive
- inhibition [11]: inactive
- inhibition [12]: inactive
- inhibition [13]: inactive
- inhibition [14]: inactive
- inhibition [15]: inactive
- inhibition [16]: inactive
- inhibition [17]: inactive
- inhibition [18]: inactive
- inhibition [19]: inactive
- inhibition [20]: inactive
- inhibition [21]: inactive
- inhibition [22]: inactive
- inhibition [23]: inactive
- inhibition [24]: inactive
- inhibition [25]: inactive
- inhibition [26]: inactive
- inhibition [27]: inactive
- inhibition [28]: inactive
- CLH [29]: 60 µL/min/mg
- half-life [30]: 1.5 h
- fraction unbound [31]: 0.46
- Activity [32]: Non-toxic
- Activity (MDA-MB-231 [33]): inactive
- Activity (HMEC [34]): Non-toxic
- Activity (A549): inactive
- Activity [35]: Non-toxic
- Activity (MDA-MB-231 [36]): inactive
- Activity (HCT-116): inactive
- Activity (HMEC [37]): Non-toxic
- Activity (UOK 262 [38]): inactive
- Activity (UOK 262 [39]): inactive
- Activity (NCI-H358): inactive
